# Assay results from PubChem BioAssay AID602220 (Southern Research Specialized Biocontainment Screening …, 2012).
# Activity calls are given as the source filed them.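 Rule for the calls: active = at least 30% inhibition of the enzyme at any tested dose; inactive = the rest.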
# Target: M17 leucyl aminopeptidase (Plasmodium falciparum 3D7)
# Test: PfM17LAP leucine aminopeptidase inhibitors, dose response, counter-screen for PfM18AAP inhibitor project, biochemical, QFRET, set 2 (AID 602220)
# Details: recombinant PfM17LAP, H-Leu-NHMec fluorogenic cleavage
# Method in brief: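 Test system: purified recombinant PfM17LAP, M17 leucine aminopeptidase of Plasmodium falciparum. Amount: 5 µg/mL enzyme. Schedule: 90 min reaction, room temperature. Technique: fluorescence of released NHMec, excitation 370 nm, emission 460 nm. Read-out basis: IC50 from 4-parameter fit of % inhibition, bounds fixed 0–100%. Control set: full reaction and no-enzyme background wells. Repeats: triplicate.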
row,SMILES,IC50
1,CCc1ccc(NC(=O)Cc2nc(-c3ccc(O)c(O)c3)cs2)cc1,57.8 µM
2,CN1CCN(CCc2ccc(O)c(O)c2)CC1,94.3 µM
3,CN1CCN(CCCc2ccc(O)c(O)c2)CC1,73.8 µM

# Now from value to molecule:
row,IC50,SMILES
1,14.2 µM,Oc1ccc(CCNc2c3ccccc3nc3ccccc23)cc1O
2,29.8 µM,Oc1ccc(-c2csc(NC3CCCC3)n2)cc1O
3,29.4 µM,CN1CCN(c2nc(-c3ccc(O)c(O)c3)cs2)CC1
4,12.3 µM,Oc1ccc(-c2csc(Nc3ncccn3)n2)cc1O
5,30.1 µM,Oc1ccc(CCNc2ccnc3ccccc23)cc1O

# Same assay, conditions: recombinant PfM17LAP, H-Leu-NHMec fluorogenic cleavage; at 100 µM (top of the series)
row,inhibition,SMILES
1,inactive,COc1ccc(CCNC(c2ccccc2)c2ccccc2)cc1OC
2,inactive,COc1ccc(CCCN2CCN(C)CC2)cc1OC
